# Results from ChEMBL document CHEMBL3272345, “Specificity in enzyme inhibition. 3. Synthesis of 5-substituted 2,2-dimethyl-4-imidazolidinones as inhibitors of tyrosine decarboxylase and histidine decarboxylase” (1976).
# Active and inactive are the calls of the source. The calls are words filed in the database; no cut-off is given here.
# Assays:
# [1] = molecular target: T1, Decarboxylase (Enterococcus faecalis) (UniProt Q8KXD2); test: Inhibition of Streptococcus faecalis tyrosine decarboxylase assessed as 14CO2 production using 5 mM L-phenylalanine-1-14C as substrate at 5 mM after 30 mins by scintillation counting analysis
# T1 sequence (whole entry): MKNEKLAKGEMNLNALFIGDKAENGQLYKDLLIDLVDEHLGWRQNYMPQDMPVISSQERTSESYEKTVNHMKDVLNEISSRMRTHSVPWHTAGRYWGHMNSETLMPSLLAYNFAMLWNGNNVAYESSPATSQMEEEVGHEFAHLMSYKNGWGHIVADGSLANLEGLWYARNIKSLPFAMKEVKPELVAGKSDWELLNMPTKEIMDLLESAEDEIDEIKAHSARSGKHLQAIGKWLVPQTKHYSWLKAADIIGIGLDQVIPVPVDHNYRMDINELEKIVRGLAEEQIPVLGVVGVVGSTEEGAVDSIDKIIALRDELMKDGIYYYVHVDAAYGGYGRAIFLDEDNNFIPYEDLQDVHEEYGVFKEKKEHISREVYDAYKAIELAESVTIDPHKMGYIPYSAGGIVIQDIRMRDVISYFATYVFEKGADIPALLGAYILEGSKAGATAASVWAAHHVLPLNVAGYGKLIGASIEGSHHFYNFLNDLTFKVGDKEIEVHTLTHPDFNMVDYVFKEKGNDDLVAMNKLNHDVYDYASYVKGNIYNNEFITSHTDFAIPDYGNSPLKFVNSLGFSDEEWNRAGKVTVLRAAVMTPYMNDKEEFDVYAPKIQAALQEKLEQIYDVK
# How it was run: (§1)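 Crude S. faecalis tyrosine decarboxylase acetone powder (0.5 mg) used as the phenylalanine decarboxylase. Buffer was citrate–phosphate/0.2 M NaPO₄ pH 5.5 with 0.5 mM pyridoxal 5-phosphate, and the substrate was L-phenylalanine-1-¹⁴C (10⁻² μCi/μmol). Inhibitor at 5 mM. Incubated at 37° with shaking, stopped by TCA. ¹⁴CO₂ absorbed 30 min into hyamine and counted by scintillation. Percent inhibition versus controls, average of triplicates.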
# [2] = molecular target: T1, Decarboxylase (Enterococcus faecalis); test: Inhibition of Streptococcus faecalis tyrosine decarboxylase assessed as 14CO2 production using 10 mM L-phenylalanine-1-14C as substrate at 5 mM after 20 mins by scintillation counting analysis; how it was run: as §1
# [3] = molecular target: T1, Decarboxylase (Enterococcus faecalis); test: Inhibition of Streptococcus faecalis tyrosine decarboxylase assessed as 14CO2 production using 0.8 mM L-tyrosine-1-14C as substrate at 5 mM after 20 mins by scintillation counting analysis
# How it was run: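 Crude acetone-powder enzyme from S. faecalis, 8 × 10⁻³ mg per 0.5 ml, in 0.075 M citrate–0.15 M phosphate pH 5.5 with 0.5 mM pyridoxal 5-phosphate. Substrate L-tyrosine-1-¹⁴C (2.85 × 10⁻¹ μCi/μmol). Inhibitor tested at 5 mM, 37° for 20 min, stopped with TCA. ¹⁴CO₂ trapped in hyamine hydroxide for 20 min and counted by scintillation. Percent inhibition versus no-inhibitor controls, mean of triplicate runs.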
# [4] = molecular target: T2, Histidine decarboxylase (Rattus norvegicus) (UniProt P16453); test: Inhibition of fetal rat histidine decarboxylase at 1 mM
# T2 sequence (whole entry): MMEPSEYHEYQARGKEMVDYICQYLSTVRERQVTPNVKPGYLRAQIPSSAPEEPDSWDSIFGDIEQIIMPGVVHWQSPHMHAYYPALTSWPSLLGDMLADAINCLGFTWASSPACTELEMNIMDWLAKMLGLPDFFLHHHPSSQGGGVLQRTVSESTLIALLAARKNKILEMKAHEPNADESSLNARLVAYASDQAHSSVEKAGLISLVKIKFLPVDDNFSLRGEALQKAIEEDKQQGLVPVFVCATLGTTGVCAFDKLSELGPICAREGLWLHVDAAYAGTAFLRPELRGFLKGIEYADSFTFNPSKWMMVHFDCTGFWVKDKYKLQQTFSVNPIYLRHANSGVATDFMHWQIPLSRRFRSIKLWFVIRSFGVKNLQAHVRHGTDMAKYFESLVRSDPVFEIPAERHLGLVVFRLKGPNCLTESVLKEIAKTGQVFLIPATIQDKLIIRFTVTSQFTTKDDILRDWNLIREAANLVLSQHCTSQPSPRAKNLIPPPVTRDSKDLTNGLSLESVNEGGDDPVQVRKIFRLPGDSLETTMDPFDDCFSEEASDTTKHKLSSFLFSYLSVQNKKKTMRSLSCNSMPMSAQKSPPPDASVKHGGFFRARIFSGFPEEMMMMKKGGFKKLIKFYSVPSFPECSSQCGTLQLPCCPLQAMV
# Ileum = test: Inhibition of histamine-induced response in guinea pig ileum at 1 mM; type: functional; conditions: Cavia porcellus
SMILES,inhibition [1] [%],inhibition [2] [%],inhibition [3] [%],inhibition [4],inhibition at 1000 µM (Ileum) [%]
CC1(C)NC(=O)[C@H](Cc2ccc(O)cc2)N1,39,31,38,–,–
CC1(C)NC(=O)C(Cc2ccccc2)N1 (racemic),17,13,10,–,–
CC1(C)NC(=O)[C@H](Cc2cnc[nH]2)N1,27,24,–,inactive,57
CC1(C)NC(=O)[C@H](Cc2c[nH]c3ccccc23)N1,42,33,–,–,–
CC1(C)NC(=O)C(c2ccccc2)N1 (racemic),9,7,–,–,–
